High-throughput results: PubChem BioAssay, Johns Hopkins Ion Channel Center
Compounds with a hit are over-represented: about 3.5% of the library has one in this group of screens.
RGS4 inh: human RGS4 inhibition; P49798; HEK293 M3R/RGS4 inducible, Fluo-4 calcium flux; stronger effect = higher value; triggered by carbachol at its EC20; B-score at 10 µM; actives 0.45% (n = 310,000); AID 463165;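 active means B-score, a plate-corrected calcium signal, over three deviations above library mean, with baseline fluorescence within five deviations of library mean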;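 further: RGS4 expression induced by doxycycline in cells with stable M3 receptor; B-score is computed from the integrated fluorescence ratio over baseline after carbachol; higher B-score means a larger calcium signal and so more RGS4 inhibition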
Target sequence (P49798 whole entry, looked up): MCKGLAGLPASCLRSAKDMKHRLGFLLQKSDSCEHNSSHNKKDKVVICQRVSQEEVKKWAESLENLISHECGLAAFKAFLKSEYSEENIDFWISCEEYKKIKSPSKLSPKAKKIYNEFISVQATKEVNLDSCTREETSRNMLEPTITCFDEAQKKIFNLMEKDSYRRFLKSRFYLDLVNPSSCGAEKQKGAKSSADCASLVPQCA
RGS4 pot: potentiators or activators of RGS4 | HEK293 M3R/inducible RGS4, carbachol calcium flux Fluo4; stronger effect = lower value | B-score at 10 µM | actives 0.92% (n = 310,000);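 active means B-score of the integrated calcium signal more than 4 SD below the library mean, with starting fluorescence not abnormally high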;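 further: negative B-score means reduced calcium response which marks RGS4 activation or potentiation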
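System: HEK293 FlpIn-TREx cells, stable M3R, doxycycline-inducible RGS4. Timing: overnight RGS4 induction, 30 min dye load 37 °C, 20 min compound RT. Also added: carbachol, ECmax concentration. Measured by: Fluo4 fluorescence kinetic imaging of calcium. Evaluation: integrated calcium ratio converted to B score.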
MrgX1 antagonist: human MrgX1 receptor antagonism, primary screen; MRGX1-HEK293 calcium flux, Fluo-4, BAM8-22 antagonism; stronger effect = lower value; B-score at 10 µM; actives 1.3% (n = 310,000);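 active means calcium-response B-score plate-corrected more than 3 library SD below zero, starting fluorescence within 5 deviations, no agonist response on first addition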;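 further: peak minus trough fluorescence over baseline after final BAM8-22 challenge near maximal dose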
Target sequence (Q96LB2 whole entry, looked up): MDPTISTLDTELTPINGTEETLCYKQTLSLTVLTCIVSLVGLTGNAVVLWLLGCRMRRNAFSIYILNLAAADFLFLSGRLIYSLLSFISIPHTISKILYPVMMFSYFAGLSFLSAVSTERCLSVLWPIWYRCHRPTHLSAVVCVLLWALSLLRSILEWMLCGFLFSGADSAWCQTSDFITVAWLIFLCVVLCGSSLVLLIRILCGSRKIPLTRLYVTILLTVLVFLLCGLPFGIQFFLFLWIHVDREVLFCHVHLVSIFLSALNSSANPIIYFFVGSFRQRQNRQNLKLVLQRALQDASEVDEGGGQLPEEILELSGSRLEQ
MrgX1 PAM: human MrgX1 positive allosteric modulation, primary screen. Q96LB2. MrgX1-HEK293, Fluo-4 calcium flux, FDSS; stronger effect = higher value. B-score at 10 µM. actives 0.63% (n = 310,000);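 active means plate-corrected calcium response at least 3 library SD above typical, normal starting fluorescence, not activating the receptor alone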;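 further: compound read alongside a low EC10 to EC30 dose of BAM8-22 agonist; peak minus trough fluorescence over baseline measured at the second addition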
MrgX1 ag: activates human MrgX1 receptor signaling | MrgX1-HEK293 cells, Fluo-4 calcium fluorescence, agonist mode; stronger effect = higher value | AID 588627 | B-score at 10 µM | actives 0.44% (n = 310,000);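 active means calcium response B-score plate-corrected fluorescence ratio at least 3 library SD, with starting fluorescence B-score inside 5 SD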
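Test system: Stable human MrgX1 HEK293 cell line | Schedule: Overnight plating before 1 h dye loading | Read-out basis: Baseline-normalised fluorescence change ratio, B-scored | Detection: Kinetic calcium dye fluorescence, Fluo-4 NW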
RGS4 inh valid: RGS4 inhibitor validation; HEK293 M3R/RGS4, carbachol calcium Fluo-4 fluorescence; carbachol added at its EC20; 0 = buffer wells, 100 = carbachol control; AID 492999; calcium response, % at 10 µM; actives 65% (n = 1,700); shares compounds with RGS4 inh;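 active means duplicate-averaged calcium response above the buffer-only control mean plus 5 SD of those controls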;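 further: integrated fluorescence ratio F max minus min over baseline F0; higher response in RGS4-induced cells means RGS4 inhibition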
M3R Ca ctr: non-induced cell nonspecific activity of RGS4 inhibitors; shares compounds with RGS4 inh; HEK293 M3R non-induced, carbachol calcium Fluo-4; submaximal (EC20) carbachol stimulus; buffer wells 0%, carbachol control wells 100%; activity (percent), % at 10 µM; actives 20% (n = 1,900); call rule not given here;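 further: RGS4 induction absent so cells express M3R without RGS4; higher means more calcium signal and flags a non-specific hit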
RGS4 inh ctr2: signal in non-induced cells without carbachol, RGS4 inhibitor counter-screen; HEK293 M3R/RGS4 non-induced, Fluo-4 calcium, no carbachol; normalised: buffer wells 0%, carbachol wells 100%; calcium response (agonist-mode artifact), % at 10 µM; actives 22% (n = 1,900); shares compounds with RGS4 inh;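 active means duplicate-averaged calcium rise in uninduced cells above buffer wells' mean plus 5 SD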
Numbers without * were called inactive; i = inactive; / = no result shown.

SMILES | RGS4 inh | RGS4 pot | MrgX1 antagonist | MrgX1 PAM | MrgX1 ag | RGS4 inh valid | M3R Ca ctr | RGS4 inh ctr2
O=C1NC(=S)N(c2ccc(F)cc2)C(=O)/C1=C/c1ccccc1O | i | i | i | i | i | / | / | /
COc1ccc(Cn2c(O)c(/C=N/NC(=O)c3ccccc3O)c(=O)[nH]c2=O)cc1 | i | i | i | i | i | / | i | i
CN1C(=O)C(=Cc2ccc(-c3cccc(Cl)c3)o2)C(=O)N(C)C1=O | 5* | i | i | i | i | 22.0%* | 34.0%* | 52.5%*
Nc1c(C(=O)NCc2ccco2)c2nc3ccccc3nc2n1CCN1CCOCC1 | 5.33* | i | i | i | i | 13.5%* | 42.5%* | 15.5%*
Cc1cccc(NP(=O)(Oc2ccccc2F)Oc2ccccc2F)c1C | 4.88* | i | i | i | i | i | i | i
COc1ccc(-n2c(O)c(/C=C3\C=Nc4ccc(Br)cc43)c(=O)[nH]c2=O)c(OC)c1 | 26.1* | i | i | i | i | 55.0%* | i | 326.5%*
C=CCN1C(=O)NC(=O)/C(=C/c2cc3c4c(c2)CCCN4CCC3)C1=O | i | i | i | i | i | / | / | /
CCC(=NCc1cc(OC)cc(OC)c1)c1c(O)[nH]c(=O)[nH]c1=O | i | i | i | i | i | / | / | /
CCN(CC)c1ccc(/C=C/[N+](=O)[O-])cc1 | 10.2* | i | i | i | i | 29.0%* | i | 580.5%*
NP(=O)(Oc1ccc(Cl)cc1)Oc1ccc(Cl)cc1 | i | i | i | i | i | / | / | /
O=P(OCC(F)(F)C(F)F)(N1CCCCC1)N1CCCCC1 | i | i | i | i | i | / | / | /
COc1ccc(N2C(=O)NC(=O)/C(=C\c3cn(CC(=O)N4CCOCC4)c4ccccc34)C2=O)c(OC)c1 | 8.66* | i | i | i | i | 16.0%* | i | 8.5%*
O=c1oc2ccccc2c(O)c1[C@H]1c2ccc(O)cc2Oc2c1c(=O)oc1ccccc21 | 11.2* | i | i | i | i | 58.5%* | 35.0%* | i
Cc1cccc(CN2CCCC(C(=O)c3ccc4c(c3)OCO4)C2)n1 (stereo unspecified) | i | i | i | i | i | / | / | /
Nc1ncn[nH]1 | i | i | i | i | i | / | / | /
Cc1cc(OCC(=O)O)c2c3c(c(=O)oc2c1)CCCC3 | i | i | i | i | i | / | / | /
CCCNC(=O)N1[C@H]2CC[C@@H]1C(C(=O)OC)=C(c1cccc(OC)c1OC)C2 | i | i | i | i | i | / | / | /
CCOP(=O)(C#CC(C)(C)C)C(O)(c1ccccc1)C(F)(F)F (stereo unspecified) | i | i | i | i | i | / | / | /
CC(Cc1ccc(O)cc1)NCC(O)c1cc(O)cc(O)c1 (stereo unspecified) | 5.72* | i | i | i | i | 30.0%* | i | 73.0%*
COc1ccc(Cn2c(O)c(C=NCCN3CCOCC3)c(=O)[nH]c2=O)cc1 | i | i | i | i | i | / | / | /
COc1ccc(C(=O)C2CCCN(CCO)C2)c(C)c1 (stereo unspecified) | i | i | i | i | i | / | / | /
C=CCn1c(O)c(C(C)=NCCCN(C)C)c(=O)[nH]c1=O | i | i | i | i | i | / | / | /
Cc1ccc(/C=C2/C(=O)NC(=O)N(CCc3ccc(F)cc3)C2=O)o1 | i | i | i | i | i | i | i | i
Fc1ccc(Cn2nnnc2C(c2ccc(F)cc2)N2CC=C(c3ccc(F)cc3)CC2)cc1 (stereo unspecified) | i | i | i | i | i | / | / | /
Cc1ccc(N2C(=O)NC(=O)/C(=C/C=C/c3ccco3)C2=O)cc1 | i | i | i | i | i | i | i | 16.0%*
SMILES | RGS4 inh | RGS4 pot | MrgX1 antagonist | MrgX1 PAM | MrgX1 ag | RGS4 inh valid | M3R Ca ctr | RGS4 inh ctr2
COc1ccc(N2C(=O)/C(=C/c3cccs3)C(=O)NC2=S)cc1 | 8.3* | i | i | i | i | i | i | i
O=C(/C=C/c1ccccc1)NCCc1cnc[nH]1 | i | i | i | i | i | / | / | /
O=C(Nc1ccc(Cl)cc1)OC1CN2CCC1CC2 (stereo unspecified) | i | i | i | i | i | / | / | /
COc1ccc(C2c3c(nc(C)[nH]c3=O)Oc3c2c(=O)oc2ccccc32)cc1 (stereo unspecified) | i | i | i | i | i | / | / | /
CCc1cc2c(s1)NC(=O)CN=C2c1cccs1 | 5.96* | i | i | i | i | 24.5%* | 31.0%* | i
C=C(CO)CC1CC(O)[C@]2(C)OC3CC4OC5C[C@]6(C)O[C@]7(C)CCC8OC9C[C@]%10(C)OC%11C(C)=CC(=O)OC%11CC%10OC9C[C@@H](C)C8OC7CC6O[C@]5(C)C/C=C\C4OC3CC2O1 (stereo partly specified) | i | i | i | i | i | / | i | i
Cc1cc(C)cc(N2C(=O)NC(=O)/C(=C\c3cccn3-c3ccccc3)C2=O)c1 | 9.2* | i | i | i | i | 18.0%* | i | 15.0%*
CC(=O)OC1(c2ccccc2)CCN(C)CC1(C)C (stereo unspecified) | i | i | i | i | i | / | / | /
COC(=O)C1=CO[C@@H](C)[C@H]2CN3CC[C@]4(C(=O)Nc5ccccc54)[C@@H]3C[C@H]12 | i | i | i | i | i | / | / | /
O=C1NC(=O)N(Cc2ccccc2)C(=O)/C1=C/C=C/c1ccco1 | 7.03* | i | i | i | 30.8* | 11.0%* | i | 22.5%*
CCOc1ccc(N2C(=O)/C(=C\c3cccs3)C(=O)NC2=S)cc1 | i | i | i | i | i | / | i | i
O=C(O)c1ccc(-[n+]2c(-c3ccccc3)cc(-c3ccccc3)cc2-c2ccccc2)cc1 | i | i | i | i | i | / | / | /
Cc1ccc(/C=C2\C(=O)NC(=S)N(c3ccc(F)cc3)C2=O)o1 | i | i | i | i | i | / | i | 11.5%*
